Measured values published in ChEMBL document CHEMBL1153560, “In vitro activities of doripenem and six comparator drugs against 423 aerobic and anaerobic bacterial isolates from infected diabetic foot wounds” (2008).
Values after ≈ are worked out from the molar mass of the structure shown.

Tests used:
Format in all cases: functional
[1] = system: Corynebacterium aurimucosum; assay: Antibacterial activity against Corynebacterium aurimucosum isolated from patient with diabetic foot infection after 48 hrs by broth microdilution method
Method in brief: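 Isolates were subcultured on Trypticase soy blood agar. Broth microdilution used cation-adjusted Mueller-Hinton broth with lysed horse blood, in-house trays of twofold drug dilutions stored at −70°C. Colonies from overnight growth gave a final inoculum of about 5 × 10^5 CFU/ml. Trays were read after 18 to 24 h at 37°C, up to 48 h for some strains.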

[2] = system: Porphyromonas asaccharolytica; assay: Antibacterial activity against Porphyromonas asaccharolyticus isolated from patient with diabetic foot infection assessed as percent resistant isolates after 44 to 48 hrs by agar dilution method
Method in brief: (§1)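 Agar dilution per CLSI M11-A7. Twofold drug dilutions made on the test day and added to molten agar. Replicator-applied inoculum of 10^5 CFU/spot. Drug-free control plates inoculated before and after each drug set. Incubation at 37°C for 44 to 48 h, anaerobic chamber. MIC taken as the lowest concentration giving no growth or a marked change in growth versus controls.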

Anaerococcus tetradius = assay: Antibacterial activity against Anaerococcus tetradius isolated from patient with diabetic foot infection assessed as percent resistant isolates after 44 to 48 hrs by agar dilution method; method in brief: as §1
[3] = system: Parabacteroides distasonis; assay: Antibacterial activity against Parabacteroides distasonis isolated from patient with diabetic foot infection after 44 to 48 hrs by agar dilution method
Method in brief: (§2)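 CLSI M11-A7 agar dilution: serial twofold drug dilutions made on the test day and added to molten agar. Spots of 10^5 CFU were applied by replicator, with drug-free control plates inoculated before and after each set. Incubation was 44 to 48 h at 37°C in an anaerobic chamber. MIC was the lowest concentration giving no growth or a marked change in growth versus controls.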

[4] = system: Enterocloster clostridioformis; assay: Antibacterial activity against Clostridium clostridioforme isolated from patient with diabetic foot infection assessed as percent resistant isolates after 44 to 48 hrs by agar dilution method; method in brief: as §1
Cutibacterium acnes = assay: Antibacterial activity against Propionibacterium acnes isolated from patient with diabetic foot infection assessed as percent resistant isolates after 44 to 48 hrs by agar dilution method; method in brief: as §1
[5] = system: Enterocloster clostridioformis; assay: Antibacterial activity against Clostridium clostridioforme isolated from patient with diabetic foot infection after 44 to 48 hrs by agar dilution method; method in brief: as §2
Anaerococcus vaginalis [6] = assay: Antibacterial activity against Anaerococcus vaginalis isolated from patient with diabetic foot infection assessed as percent resistant isolates after 44 to 48 hrs by agar dilution method; method in brief: as §1
Anaerococcus vaginalis [7] = assay: Antibacterial activity against Anaerococcus vaginalis isolated from patient with diabetic foot infection after 44 to 48 hrs by agar dilution method; method in brief: as §2
Bacteroides stercoris [8] = assay: Antibacterial activity against Bacteroides stercoris isolated from patient with diabetic foot infection assessed as percent resistant isolates after 44 to 48 hrs by agar dilution method; method in brief: as §1
[9] = system: Streptococcus dysgalactiae subsp. equisimilis; assay: Antibacterial activity against Streptococcus dysgalactiae subsp. equisimilis isolated from patient with diabetic foot infection assessed as percent resistant isolates after 18 to 24 hrs by broth microdilution method
Method in brief: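 Streptococci subcultured on Trypticase soy blood agar and tested by broth microdilution in cation-adjusted Mueller-Hinton broth with lysed horse blood. In-house twofold dilution trays stored at −70°C. About 5 × 10^5 CFU/ml final inoculum from overnight colonies. Read after 18 to 24 h at 37°C.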

Phocaeicola vulgatus = assay: Antibacterial activity against Bacteroides vulgatus isolated from patient with diabetic foot infection assessed as percent resistant isolates after 44 to 48 hrs by agar dilution method; method in brief: as §1
Corynebacterium xerosis = assay: Antibacterial activity against Corynebacterium xerosis isolated from patient with diabetic foot infection assessed as percent resistant isolates after 48 hrs by broth microdilution method
Method in brief: (§3)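 Isolates subcultured on Trypticase soy blood agar. Broth microdilution in cation-adjusted Mueller-Hinton broth with lysed horse blood, using in-house twofold dilution trays stored at −70°C. Inoculum from overnight colonies at about 5 × 10^5 CFU/ml final. Read after 18 to 24 h at 37°C, up to 48 h for some Corynebacterium strains.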

[10] = system: Bacteroides thetaiotaomicron; assay: Antibacterial activity against Bacteroides thetaiotaomicron isolated from patient with diabetic foot infection assessed as percent resistant isolates after 44 to 48 hrs by agar dilution method; method in brief: as §1
[Clostridium] innocuum = Antibacterial activity against Clostridium innocuum isolated from patient with diabetic foot infection assessed as percent resistant isolates after 44 to 48 hrs by agar dilution method; method in brief: as §1
[11] = system: Clostridium malenominatum; assay: Antibacterial activity against Clostridium malenominatum isolated from patient with diabetic foot infection after 44 to 48 hrs by agar dilution method; method in brief: as §2
Staphylococcus aureus = assay: Antibacterial activity against methicillin-resistant Staphylococcus aureus isolated from patient with diabetic foot infection after 18 to 24 hrs by broth microdilution method
Method in brief: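 Isolates grown on Trypticase soy blood agar, then tested by broth microdilution in unsupplemented cation-adjusted Mueller-Hinton broth. In-house trays held serial twofold drug dilutions and were stored at −70°C. Overnight colonies were suspended to a final inoculum near 5 × 10^5 CFU/ml, and trays read after 18–24 h at 37°C. QC strains: S. aureus ATCC 29213, E. coli ATCC 25922.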

Porphyromonas somerae = assay: Antibacterial activity against Porphyromonas somerae isolated from patient with diabetic foot infection after 44 to 48 hrs by agar dilution method; method in brief: as §2
[12] = system: Corynebacterium aurimucosum; assay: Antibacterial activity against Corynebacterium aurimucosum isolated from patient with diabetic foot infection assessed as percent resistant isolates after 48 hrs by broth microdilution method; method in brief: as §3
Bacteroides stercoris [13] = assay: Antibacterial activity against Bacteroides stercoris isolated from patient with diabetic foot infection after 44 to 48 hrs by agar dilution method; method in brief: as §2
Lacrimispora sphenoides = assay: Antibacterial activity against Clostridium sphenoides isolated from patient with diabetic foot infection assessed as percent resistant isolates after 44 to 48 hrs by agar dilution method; method in brief: as §1
Klebsiella oxytoca = assay: Antibacterial activity against Klebsiella oxytoca isolated from patient with diabetic foot infection assessed as percent resistant isolates after 18 to 24 hrs by broth microdilution method
Method in brief: (§4)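 Aerobes subcultured on Trypticase soy blood agar, then broth microdilution in cation-adjusted Mueller-Hinton broth. Trays prepared in-house with twofold dilutions and stored at −70°C. Overnight colonies suspended to about 5 × 10^5 CFU/ml final. Read after 18 to 24 h at 37°C. QC strains included S. aureus ATCC 29213 and E. coli ATCC 25922.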

Klebsiella pneumoniae = assay: Antibacterial activity against Klebsiella pneumoniae isolated from patient with diabetic foot infection after 18 to 24 hrs by broth microdilution method
Method in brief: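 Isolates were subcultured on Trypticase soy blood agar and tested by broth microdilution in cation-adjusted Mueller-Hinton broth. In-house trays of twofold drug dilutions were stored at −70°C. Overnight colonies gave a final inoculum of about 5 × 10^5 CFU/ml. Plates were read after 18 to 24 h at 37°C.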

Proteus mirabilis = assay: Antibacterial activity against Proteus mirabilis isolated from patient with diabetic foot infection assessed as percent resistant isolates after 18 to 24 hrs by broth microdilution method; method in brief: as §4

Compound | Activity [2] [%] | Activity (Anaerococcus tetradius) [%] | MIC50 [3] [µg/mL] | MIC90 [3] [µg/mL] | Activity [4] [%] | Activity (Cutibacterium acnes) [%] | MIC50 [5] [µg/mL] | MIC90 [5] [µg/mL] | Activity (Anaerococcus vaginalis [6]) [%] | MIC50 (Anaerococcus vaginalis [7]) [µg/mL] | Activity (Bacteroides stercoris [8]) [%] | Activity (Phocaeicola vulgatus) [%] | Activity [10] [%] | Activity ([Clostridium] innocuum) [%] | MIC50 [11] [µg/mL] | MIC90 [11] [µg/mL] | MIC50 (Porphyromonas somerae) [µg/mL] | MIC90 (Porphyromonas somerae) [µg/mL] | MIC50 (Bacteroides stercoris [13]) [µg/mL] | MIC90 (Bacteroides stercoris [13]) [µg/mL] | other results
CCC[C@@H]1C[C@@H](C(=O)N[C@@H]([C@H]2O[C@H](SC)[C@H](O)[C@@H](O)[C@H]2O)[C@H](C)Cl)N(C)C1 [CLINDAMYCIN] | 12 | 18 | 2 (≈ 4.71 µM) | > 64 | 23 | 0 | 0.5 (≈ 1.18 µM) | 16 (≈ 37.6 µM) | 18 | 0.125 (≈ 0.294 µM) | 20 | 20 | 20 | 23 | 0.5 (≈ 1.18 µM) | 16 (≈ 37.6 µM) | ≤ 0.03 | 64 (≈ 151 µM) | 2 (≈ 4.71 µM) | > 64 | MIC50 [1]: > 64 µg/mL; MIC90 [1]: > 64 µg/mL; MIC90 (Anaerococcus vaginalis [7]): 64 µg/mL (≈ 151 µM); Activity [9]: 13%; Activity (Corynebacterium xerosis): 78%; MIC50 (Staphylococcus aureus): 0.125 µg/mL (≈ 0.294 µM); MIC90 (Staphylococcus aureus): > 64 µg/mL; Activity [12]: 100%; Activity (Lacrimispora sphenoides): 23%
C[C@@H](O)[C@H]1C(=O)N2C(C(=O)O)=C(S[C@@H]3CN[C@H](CNS(N)(=O)=O)C3)[C@H](C)[C@H]12 [DORIPENEM] | 0 | 0 | 0.25 (≈ 0.595 µM) | 1 (≈ 2.38 µM) | 0 | 0 | 0.06 (≈ 0.143 µM) | 1 (≈ 2.38 µM) | 0 | ≤ 0.015 | 0 | 0 | 0 | 0 | 0.06 (≈ 0.143 µM) | 1 (≈ 2.38 µM) | ≤ 0.015 | 0.03 (≈ 0.0713 µM) | 0.25 (≈ 0.595 µM) | 1 (≈ 2.38 µM) | MIC50 [1]: 1 µg/mL (≈ 2.38 µM); MIC90 [1]: 8 µg/mL (≈ 19 µM); Activity (Klebsiella oxytoca): 0%; MIC90 (Anaerococcus vaginalis [7]): 0.06 µg/mL (≈ 0.143 µM); Activity [9]: 0%; MIC50 (Staphylococcus aureus): 0.5 µg/mL (≈ 1.19 µM); MIC90 (Staphylococcus aureus): 8 µg/mL (≈ 19 µM); MIC50 (Klebsiella pneumoniae): 0.06 µg/mL (≈ 0.143 µM); MIC90 (Klebsiella pneumoniae): 0.125 µg/mL (≈ 0.297 µM); Activity (Proteus mirabilis): 0%; Activity (Lacrimispora sphenoides): 0%
C[C@@H](O)[C@H]1C(=O)N2C(C(=O)O)=C(S[C@@H]3CN[C@H](C(=O)Nc4cccc(C(=O)O)c4)C3)[C@H](C)[C@H]12 [ERTAPENEM] | 0 | 0 | 1 (≈ 2.1 µM) | 2 (≈ 4.21 µM) | 0 | 0 | 0.25 (≈ 0.526 µM) | 2 (≈ 4.21 µM) | 0 | 0.125 (≈ 0.263 µM) | 0 | 0 | 0 | 0 | 0.25 (≈ 0.526 µM) | 2 (≈ 4.21 µM) | ≤ 0.015 | 0.06 (≈ 0.126 µM) | 1 (≈ 2.1 µM) | 2 (≈ 4.21 µM) | MIC50 [1]: 1 µg/mL (≈ 2.1 µM); MIC90 [1]: 32 µg/mL (≈ 67.3 µM); Activity (Klebsiella oxytoca): 0%; MIC90 (Anaerococcus vaginalis [7]): 0.25 µg/mL (≈ 0.526 µM); Activity [9]: 0%; MIC50 (Staphylococcus aureus): 2 µg/mL (≈ 4.21 µM); MIC90 (Staphylococcus aureus): > 32 µg/mL; MIC50 (Klebsiella pneumoniae): ≤ 0.015 µg/mL; MIC90 (Klebsiella pneumoniae): ≤ 0.015 µg/mL; Activity (Proteus mirabilis): 0%; Activity (Lacrimispora sphenoides): 0%
C[C@@H](O)[C@H]1C(=O)N2C(C(=O)O)=C(SCCNC=N)C[C@H]12 [IMIPENEM ANHYDROUS] | 0 | 0 | 0.5 (≈ 1.67 µM) | 1 (≈ 3.34 µM) | 0 | 0 | 0.25 (≈ 0.835 µM) | 2 (≈ 6.68 µM) | 0 | ≤ 0.015 | 0 | 0 | 0 | 0 | 0.25 (≈ 0.835 µM) | 2 (≈ 6.68 µM) | < 0.015 | ≤ 0.015 | 0.5 (≈ 1.67 µM) | 1 (≈ 3.34 µM) | MIC50 [1]: 0.25 µg/mL (≈ 0.835 µM); MIC90 [1]: 32 µg/mL (≈ 107 µM); Activity (Klebsiella oxytoca): 0%; MIC90 (Anaerococcus vaginalis [7]): 0.03 µg/mL (≈ 0.1 µM); Activity [9]: 0%; Activity (Corynebacterium xerosis): 0%; MIC50 (Staphylococcus aureus): 0.25 µg/mL (≈ 0.835 µM); MIC90 (Staphylococcus aureus): 4 µg/mL (≈ 13.4 µM); MIC50 (Klebsiella pneumoniae): 0.25 µg/mL (≈ 0.835 µM); MIC90 (Klebsiella pneumoniae): 1 µg/mL (≈ 3.34 µM); Activity [12]: 30%; Activity (Proteus mirabilis): 0%; Activity (Lacrimispora sphenoides): 0%
C[C@@H](O)[C@H]1C(=O)N2C(C(=O)O)=C(S[C@@H]3CN[C@H](C(=O)N(C)C)C3)[C@H](C)[C@H]12 [MEROPENEM] | 0 | 0 | 0.25 (≈ 0.652 µM) | 1 (≈ 2.61 µM) | 0 | 0 | 0.06 (≈ 0.156 µM) | 1 (≈ 2.61 µM) | 0 | 0.03 (≈ 0.0782 µM) | 0 | 0 | 0 | 0 | 0.06 (≈ 0.156 µM) | 1 (≈ 2.61 µM) | ≤ 0.015 | ≤ 0.015 | 0.25 (≈ 0.652 µM) | 1 (≈ 2.61 µM) | MIC50 [1]: 1 µg/mL (≈ 2.61 µM); MIC90 [1]: 16 µg/mL (≈ 41.7 µM); Activity (Klebsiella oxytoca): 0%; MIC90 (Anaerococcus vaginalis [7]): 0.125 µg/mL (≈ 0.326 µM); Activity [9]: 0%; Activity (Corynebacterium xerosis): 0%; MIC50 (Staphylococcus aureus): 2 µg/mL (≈ 5.22 µM); MIC90 (Staphylococcus aureus): 16 µg/mL (≈ 41.7 µM); MIC50 (Klebsiella pneumoniae): 0.03 µg/mL (≈ 0.0782 µM); MIC90 (Klebsiella pneumoniae): 0.06 µg/mL (≈ 0.156 µM); Activity [12]: 20%; Activity (Proteus mirabilis): 0%; Activity (Lacrimispora sphenoides): 0%
Cc1ncc([N+](=O)[O-])n1CCO [METRONIDAZOLE] | 0 | 0 | 0.5 (≈ 2.92 µM) | 1 (≈ 5.84 µM) | 0 | 100 | 0.125 (≈ 0.73 µM) | 0.25 (≈ 1.46 µM) | 0 | 0.5 (≈ 2.92 µM) | 0 | 0 | 0 | 0 | 0.125 (≈ 0.73 µM) | 0.25 (≈ 1.46 µM) | 0.05 (≈ 0.292 µM) | 0.25 (≈ 1.46 µM) | 0.5 (≈ 2.92 µM) | 1 (≈ 5.84 µM) | Activity (Lacrimispora sphenoides): 0%
